Experimental data: ChEMBL document CHEMBL1649483, “Molecular analysis of the gyrA and gyrB quinolone resistance-determining regions of fluoroquinolone-resistant Clostridium difficile mutants selected in vitro” (2009)

Experiments:
Assay type in all cases: functional
Clostridioides difficile [1] = experiment: Antimicrobial activity against Clostridium difficile A422D harboring GyrB Leu451Phe mutant gene selected after 8 ug/ml of levofloxacin by Etest method
In short: (§1)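 Stable in vitro-selected mutant tested for gatifloxacin susceptibility by Etest, per the manufacturer's instructions, with an 8 μg/ml breakpoint. For selection, the parent was grown in antibiotic-free brain heart infusion (BHI) for 24 h at 35°C under anaerobic conditions. […] Later steps used double the MIC. Stability was confirmed by three subcultures.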

Clostridioides difficile [2] = experiment: Antimicrobial activity against Clostridium difficile A422C selected after 4 ug/ml of levofloxacin by Etest method; in short: as §1
Clostridioides difficile [3] = experiment: Antimicrobial activity against Clostridium difficile C253a selected after 2 ug/ml of moxifloxacin by Etest method
Clostridioides difficile [4] = experiment: Antimicrobial activity against Clostridium difficile 630d selected after 4 ug/ml of moxifloxacin by Etest method; in short: as §1
Clostridioides difficile [5] = experiment: Antimicrobial activity against Clostridium difficile BI2b harboring GyrB Arg447Lys mutant gene selected after 2 ug/ml of moxifloxacin by Etest method; in short: as §1
Clostridioides difficile [6] = experiment: Antimicrobial activity against Clostridium difficile A422h harboring GyrA Asp81Asn mutant gene selected after 8 ug/ml of moxifloxacin by Etest method; in short: as §1
Clostridioides difficile [7] = experiment: Antimicrobial activity against Clostridium difficile CD5C harboring GyrB Ser416Ala mutant gene selected after 4 ug/ml of levofloxacin by Etest method
Clostridioides difficile [8] = experiment: Antimicrobial activity against Clostridium difficile 630g harboring GyrB […] mutant gene selected after 8 ug/ml of moxifloxacin by Etest method; in short: as §1
Clostridioides difficile [9] = experiment: Antimicrobial activity against Clostridium difficile A422i harboring GyrA Asp81Asn mutant gene selected after 8 ug/ml of moxifloxacin by Etest method; in short: as §1
Clostridioides difficile [10] = experiment: Antimicrobial activity against Clostridium difficile BI2c harboring GyrB Arg447Lys mutant gene selected after 2 ug/ml of moxifloxacin by Etest method; in short: as §1
Clostridioides difficile [11] = experiment: Antimicrobial activity against Clostridium difficile BI2D harboring GyrB Glu466Lys mutant gene selected after 8 ug/ml of levofloxacin by Etest method; in short: as §1
Clostridioides difficile [12] = experiment: Antimicrobial activity against Clostridium difficile A422b selected after 2 ug/ml of moxifloxacin by Etest method; in short: as §1
Clostridioides difficile [13] = experiment: Antimicrobial activity against Clostridium difficile BI2A selected after 4 ug/ml of levofloxacin by Etest method; in short: as §1
Clostridioides difficile [14] = experiment: Antimicrobial activity against Clostridium difficile A422e selected after 4 ug/ml of moxifloxacin by Etest method; in short: as §1
Clostridioides difficile [15] = experiment: Antimicrobial activity against Clostridium difficile A422B selected after 4 ug/ml of levofloxacin by Etest method; in short: as §1
Clostridioides difficile [16] = experiment: Antimicrobial activity against Clostridium difficile BI2f harboring GyrB Arg447Lys and Asp426Asn mutant gene selected after 32 ug/ml of moxifloxacin by Etest method; in short: as §1
Clostridioides difficile [17] = experiment: Antimicrobial activity against Clostridium difficile C253b selected after 2 ug/ml of moxifloxacin by Etest method
Clostridioides difficile [18] = experiment: Antimicrobial activity against Clostridium difficile C253B selected after 4 ug/ml of levofloxacin by Etest method
Clostridioides difficile [19] = experiment: Antimicrobial activity against Clostridium difficile CD5A harboring GyrB Ser416Ala mutant gene selected after 4 ug/ml of levofloxacin by Etest method
Clostridioides difficile [20] = experiment: Antimicrobial activity against Clostridium difficile A422f selected after 4 ug/ml of moxifloxacin by Etest method; in short: as §1
Clostridioides difficile [21] = experiment: Antimicrobial activity against Clostridium difficile C253i harboring GyrA Ala118Ser mutant gene selected after 8 ug/ml of moxifloxacin by Etest method
Clostridioides difficile [22] = experiment: Antimicrobial activity against Clostridium difficile CD5a harboring GyrB Ser416Ala mutant gene selected after 2 ug/ml of moxifloxacin by Etest method
Clostridioides difficile [23] = experiment: Antimicrobial activity against Clostridium difficile BI2E harboring GyrB Glu466Lys mutant gene selected after 8 ug/ml of levofloxacin by Etest method; in short: as §1
Clostridioides difficile [24] = experiment: Antimicrobial activity against Clostridium difficile BI2d harboring GyrB Arg447Lys and Asp426Asn mutant gene selected after 32 ug/ml of moxifloxacin by Etest method; in short: as §1
Clostridioides difficile [25] = experiment: Antimicrobial activity against Clostridium difficile C253E selected after 8 ug/ml of levofloxacin by Etest method
Clostridioides difficile [26] = experiment: Antimicrobial activity against Clostridium difficile A422D harboring GyrB Leu451Phe mutant gene selected after 8 ug/ml of levofloxacin by agar dilution method
Clostridioides difficile [27] = experiment: Antimicrobial activity against Clostridium difficile A422C selected after 4 ug/ml of levofloxacin by agar dilution method
Clostridioides difficile [28] = experiment: Antimicrobial activity against Clostridium difficile BI2F harboring GyrB Glu466Lys mutant gene selected after 8 ug/ml of levofloxacin by agar dilution method
Clostridioides difficile [29] = experiment: Antimicrobial activity against Clostridium difficile 630E harboring GyrA Ala118Val mutant gene selected after 8 ug/ml of levofloxacin by agar dilution method
Clostridioides difficile [30] = experiment: Antimicrobial activity against Clostridium difficile CD5F harboring GyrB Ser416Ala mutant gene selected after 8 ug/ml of levofloxacin by agar dilution method
Clostridioides difficile [31] = experiment: Antimicrobial activity against Clostridium difficile A422B selected after 4 ug/ml of levofloxacin by agar dilution method
Clostridioides difficile [32] = experiment: Antimicrobial activity against Clostridium difficile C253e selected after 4 ug/ml of moxifloxacin by agar dilution method
Clostridioides difficile [33] = experiment: Antimicrobial activity against Clostridium difficile A422b selected after 2 ug/ml of moxifloxacin by agar dilution method
Clostridioides difficile [34] = experiment: Antimicrobial activity against Clostridium difficile A422I harboring GyrA Thr82Ile and GyrB Leu451Phe mutant genes selected after 8 ug/ml of levofloxacin by agar dilution method
Clostridioides difficile [35] = experiment: Antimicrobial activity against Clostridium difficile BI2b harboring GyrB Arg447Lys mutant gene selected after 2 ug/ml of moxifloxacin by agar dilution method
Clostridioides difficile [36] = experiment: Antimicrobial activity against Clostridium difficile 630a selected after 2 ug/ml of moxifloxacin by agar dilution method
Clostridioides difficile [37] = experiment: Antimicrobial activity against Clostridium difficile 630i harboring GyrB […] mutant gene selected after 8 ug/ml of moxifloxacin by agar dilution method
Clostridioides difficile [38] = experiment: Antimicrobial activity against Clostridium difficile CD5h harboring GyrA Ala118Ser, Thr82Ala and GyrB Ser416Ala mutant genes selected after 8 ug/ml of moxifloxacin by agar dilution method
Clostridioides difficile [39] = experiment: Antimicrobial activity against Clostridium difficile A422i harboring GyrA Asp81Asn mutant gene selected after 8 ug/ml of moxifloxacin by agar dilution method
Clostridioides difficile [40] = experiment: Antimicrobial activity against Clostridium difficile 630D harboring GyrA Ala118Val mutant gene selected after 8 ug/ml of levofloxacin by agar dilution method
Clostridioides difficile [41] = experiment: Antimicrobial activity against Clostridium difficile 630d selected after 4 ug/ml of moxifloxacin by agar dilution method
Clostridioides difficile [42] = experiment: Antimicrobial activity against Clostridium difficile C253d selected after 4 ug/ml of moxifloxacin by agar dilution method
Clostridioides difficile [43] = experiment: Antimicrobial activity against Clostridium difficile 630C selected after 4 ug/ml of levofloxacin by agar dilution method

COc1c(N2CCNC(C)C2)c(F)cc2c(=O)c(C(=O)O)cn(C3CC3)c12 (stereo not drawn) [GATIFLOXACIN]
MIC (Clostridioides difficile [1]): 2 µg/mL | MIC (Clostridioides difficile [2]): 1 µg/mL | MIC (Clostridioides difficile [3]): 1 µg/mL | MIC (Clostridioides difficile [4]): 2 µg/mL | MIC (Clostridioides difficile [5]): 1.5 µg/mL | MIC (Clostridioides difficile [6]): ≥ 32 µg/mL | MIC (Clostridioides difficile [7]): 0.5 µg/mL | MIC (Clostridioides difficile [8]): ≥ 32 µg/mL | MIC (Clostridioides difficile [9]): ≥ 32 µg/mL | MIC (Clostridioides difficile [10]): 1.5 µg/mL | MIC (Clostridioides difficile [11]): ≥ 32 µg/mL | MIC (Clostridioides difficile [12]): 1.5 µg/mL | MIC (Clostridioides difficile [13]): 2 µg/mL | MIC (Clostridioides difficile [14]): 1.5 µg/mL | MIC (Clostridioides difficile [15]): 1 µg/mL | MIC (Clostridioides difficile [16]): 6 µg/mL | MIC (Clostridioides difficile [17]): 1 µg/mL | MIC (Clostridioides difficile [18]): 0.5 µg/mL | MIC (Clostridioides difficile [19]): 0.5 µg/mL | MIC (Clostridioides difficile [20]): 1.5 µg/mL | MIC (Clostridioides difficile [21]): 8 µg/mL | MIC (Clostridioides difficile [22]): 0.75 µg/mL | MIC (Clostridioides difficile [23]): ≥ 32 µg/mL | MIC (Clostridioides difficile [24]): 6 µg/mL | MIC (Clostridioides difficile [25]): 1 µg/mL

C[C@H]1COc2c(N3CCN(C)CC3)c(F)cc3c(=O)c(C(=O)O)cn1c23.C[C@H]1COc2c(N3CCN(C)CC3)c(F)cc3c(=O)c(C(=O)O)cn1c23.O [LEVOFLOXACIN]
MIC (Clostridioides difficile [26]): 2 µg/mL | MIC (Clostridioides difficile [27]): 1 µg/mL | MIC (Clostridioides difficile [28]): 16 µg/mL | MIC (Clostridioides difficile [29]): 8 µg/mL | MIC (Clostridioides difficile [30]): 2 µg/mL | MIC (Clostridioides difficile [31]): 1 µg/mL | MIC (Clostridioides difficile [32]): 4 µg/mL | MIC (Clostridioides difficile [33]): 4 µg/mL | MIC (Clostridioides difficile [34]): 64 µg/mL | MIC (Clostridioides difficile [35]): 8 µg/mL | MIC (Clostridioides difficile [36]): 4 µg/mL | MIC (Clostridioides difficile [37]): 64 µg/mL | MIC (Clostridioides difficile [38]): 64 µg/mL | MIC (Clostridioides difficile [39]): 64 µg/mL | MIC (Clostridioides difficile [40]): 8 µg/mL | MIC (Clostridioides difficile [41]): 4 µg/mL | MIC (Clostridioides difficile [42]): 4 µg/mL | MIC (Clostridioides difficile [43]): 1 µg/mL
